We go through two compounds from BindingDB's records for doi:10.1021/jm9600205 (National Institute of Diabetes, 1996).

The target of the test is Adenosine receptor A2a (Rattus norvegicus, UniProt P30543). In words: Displacement of [3H]-CGS- 21680 binding to Adenosine A2A receptor in rat striatal membranes. In a few lines:
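Adenosine deaminase (3 units/mL) present during preparation, 30 min preincubation at 30 °C and incubation. At least five competitor concentrations over 3 orders of magnitude.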
On the technique in general: Loss of bound radioactivity is the signal in a displacement assay; it reports binding, not function.

A word on the Ki: it is the dissociation constant of the complex between target and ligand, obtained from inhibition or displacement.

Sequence of Adenosine receptor A2a (P30543 whole entry): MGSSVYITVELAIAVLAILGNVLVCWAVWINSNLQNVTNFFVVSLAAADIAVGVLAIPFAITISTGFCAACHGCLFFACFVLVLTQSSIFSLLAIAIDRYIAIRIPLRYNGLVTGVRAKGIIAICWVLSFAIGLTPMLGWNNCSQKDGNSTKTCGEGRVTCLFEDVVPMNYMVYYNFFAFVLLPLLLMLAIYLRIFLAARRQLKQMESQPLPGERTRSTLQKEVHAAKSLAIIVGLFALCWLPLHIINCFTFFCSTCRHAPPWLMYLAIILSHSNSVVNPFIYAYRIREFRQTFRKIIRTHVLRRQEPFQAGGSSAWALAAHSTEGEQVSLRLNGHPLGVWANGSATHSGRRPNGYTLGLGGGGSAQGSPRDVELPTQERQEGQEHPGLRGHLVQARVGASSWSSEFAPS

In turn, `CCOC(=O)C1=C(c2ccccc2)N=C(C)C(C(=O)OCC)C1C` (configuration not stated) [2,4-Dimethyl-6-phenyl-1,4-dihydro-pyridine-3,5-dicarboxylic acid diethyl ester] had a Ki of 35.9 µM. Compound `CCOC(=O)C1=C(C)N=C(C)C(C(=O)OC)C1C` (configuration not stated) [2,4,6-Trimethyl-1,4-dihydro-pyridine-3,5-dicarboxylic acid 3-ethyl ester 5-methyl ester] came in with a Ki of 46.1 µM.
